ChEMBL document CHEMBL4834454 (Bioorg Med Chem, 2021)

Columns and labels:
Cannabinoid receptor 1 [1] = biological target: T1, Cannabinoid receptor 1 (Homo sapiens, UniProt P21554); experiment: Allosteric antagonist activity at human CB1 receptor expressed in CHO-RD-HGA16 cells overexpressing Galpha16 assessed as inhibition of CP55940-stimulated calcium mobilization preincubated for 15 mins followed by agonist addition and measured every 1 sec for 90 secs by Calcium-3 dye based FLIPR assay; type: functional, cell-based
T1 sequence (P21554 whole entry): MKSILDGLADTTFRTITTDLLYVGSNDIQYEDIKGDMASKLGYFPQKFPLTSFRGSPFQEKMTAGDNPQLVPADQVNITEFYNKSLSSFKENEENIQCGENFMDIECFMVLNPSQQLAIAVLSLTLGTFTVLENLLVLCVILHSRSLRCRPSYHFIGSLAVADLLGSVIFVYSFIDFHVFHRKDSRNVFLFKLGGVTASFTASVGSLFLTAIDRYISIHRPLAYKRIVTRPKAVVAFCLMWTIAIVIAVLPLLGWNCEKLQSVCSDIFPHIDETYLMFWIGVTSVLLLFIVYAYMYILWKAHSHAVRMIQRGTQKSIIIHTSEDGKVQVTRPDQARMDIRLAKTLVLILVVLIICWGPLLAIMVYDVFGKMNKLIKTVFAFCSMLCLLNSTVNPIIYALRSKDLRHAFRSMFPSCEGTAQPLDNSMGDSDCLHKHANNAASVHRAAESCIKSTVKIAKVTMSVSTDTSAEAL

Cannabinoid receptor 2 [2] = biological target: T2, Cannabinoid receptor 2 (Homo sapiens, UniProt P34972); experiment: Antagonist activity at human CB2 receptor expressed in CHO-RD-HGA16 cells overexpressing Galpha16 assessed as inhibition of CP55940-stimulated calcium mobilization at 10 uM preincubated for 15 mins followed by agonist addition and measured every 1 sec for 90 secs by Calcium-3 dye based FLIPR assay; type: functional, cell-based; conditions: time 990.0 sec
T2 sequence (P34972 whole entry): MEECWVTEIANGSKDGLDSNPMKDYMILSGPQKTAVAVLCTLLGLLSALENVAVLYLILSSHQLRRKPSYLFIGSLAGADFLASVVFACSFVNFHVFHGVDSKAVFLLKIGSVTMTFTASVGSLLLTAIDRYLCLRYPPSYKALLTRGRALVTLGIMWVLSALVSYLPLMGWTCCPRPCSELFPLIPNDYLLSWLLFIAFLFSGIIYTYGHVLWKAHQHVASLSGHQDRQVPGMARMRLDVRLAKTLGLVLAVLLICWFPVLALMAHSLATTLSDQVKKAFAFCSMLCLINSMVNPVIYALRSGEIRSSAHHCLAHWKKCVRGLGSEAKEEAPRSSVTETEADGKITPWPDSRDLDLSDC

Cannabinoid receptor 1 [3] = biological target: T1, Cannabinoid receptor 1; experiment: biochemical
Cannabinoid receptor 2 [4] = biological target: T2, Cannabinoid receptor 2; experiment: Agonist activity at human CB2 receptor expressed in CHO-RD-HGA16 cells overexpressing Galpha16 assessed as stimulation of calcium mobilization measured every 1 sec for 90 secs by Calcium-3 dye based FLIPR assay relative to Emax of CP55940; type: functional, cell-based; conditions: time 90.0 sec
Procedure, shortened: (§1)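 Agonist screen. […] They were pretreated with vehicle (BSA/DMSO/EtOH buffer) for 15 min, and a single concentration of test compound was added at 10 s. Fluorescence (485/525 nm) was read for 90 s. RFU is expressed as % of CP55,940 Emax RFU. Line 1 uses hCB1 cells; line 2 uses hCB2 cells.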

Cannabinoid receptor 2 [5] = biological target: T2, Cannabinoid receptor 2; experiment: Antagonist activity at human CB2 receptor expressed in CHO-RD-HGA16 cells overexpressing Galpha16 assessed as inhibition of CP55940-stimulated calcium mobilization preincubated for 15 mins followed by agonist addition and measured every 1 sec for 90 secs by Calcium-3 dye based FLIPR assay; type: functional, cell-based
Cannabinoid receptor 1 [6] = biological target: T1, Cannabinoid receptor 1; experiment: Agonist activity at human CB1 receptor expressed in CHO-RD-HGA16 cells overexpressing Galpha16 assessed as stimulation of calcium mobilization measured every 1 sec for 90 secs by Calcium-3 dye based FLIPR assay relative to Emax of CP55940; type: functional, cell-based; conditions: time 90.0 sec; procedure, shortened: as §1
Cannabinoid receptor 1 [7] = biological target: T1, Cannabinoid receptor 1; experiment: Allosteric antagonist activity at N-terminal 3HA-tagged human CB1 receptor expressed in HEK293 cells assessed as reduction in CP55940-stimulated inhibition of forskolin-induced cAMP accumulation measured for 20 mins by BRET assay; type: functional, cell-based

| Structure (SMILES) | IC50 (Cannabinoid receptor 1 [1]) | inhibition (Cannabinoid receptor 2 [2]) | Activity (Cannabinoid receptor 2 [4]) | IC50 (Cannabinoid receptor 2 [5]) | Activity (Cannabinoid receptor 1 [6]) | IC50 (Cannabinoid receptor 1 [3]) | IC50 (Cannabinoid receptor 1 [7]) |
| --- | --- | --- | --- | --- | --- | --- | --- |
| O=C(NCCc1ccc(N2CCCCC2)cc1)Nc1ccc(Cl)cc1 | 0.794 µM | < 50% | < 10% | > 10 µM |  | 1.26 µM |  |
| CC(C)(Cc1ccccc1)NC(=O)Nc1ccc(Cl)cc1 |  | < 50% | < 10% | > 10 µM | < 30% |  |  |
| O=C(NCCN1CCCCC1)Nc1ccc(Cl)cc1 |  | < 50% | < 10% | > 10 µM | < 30% |  |  |
| O=C(NCc1ccccc1)Nc1ccc(Cl)cc1 |  | < 50% | < 10% | > 10 µM | < 30% |  |  |
| O=C(NCCc1cccnc1)Nc1ccc(Cl)cc1 |  | < 50% | < 10% | > 10 µM | < 30% |  |  |
| O=C(NC[C@H]1C[C@@H]1c1ccccc1)Nc1ccc(Cl)cc1 (relative stereo) |  | < 50% | < 10% | > 10 µM | < 30% |  |  |
| O=C(NCCc1ccccc1)Nc1ccc(Cl)cc1 | 0.2 µM | < 50% | < 10% | > 10 µM |  | 6.31 µM | 3.16 µM |
| CC(C)(CNC(=O)Nc1ccc(Cl)cc1)c1ccccc1 |  | < 50% | < 10% | > 10 µM | < 30% |  |  |
| O=C(NCCCc1ccccc1)Nc1ccc(Cl)cc1 | 3.98 µM | < 50% | < 10% | > 10 µM | < 30% |  |  |
| O=C(NCCc1ccsc1)Nc1ccc(Cl)cc1 |  | < 50% | < 10% | > 10 µM | < 30% |  |  |
| CN(C)c1ccc(CCNC(=O)Nc2ccc(Cl)cc2)cc1 | 0.251 µM | < 50% | < 10% | > 10 µM | < 30% | 15.8 µM | 2.51 µM |
| O=C(NCCc1cccs1)Nc1ccc(Cl)cc1 |  | < 50% | < 10% | > 10 µM | < 30% |  |  |
| O=C(Nc1ccc(Cl)cc1)Nc1cccc(-c2cccc(N3CCCC3)n2)c1 |  |  | < 10% | > 10 µM | < 30% |  |  |
| Cc1ccc(CCNC(=O)Nc2ccc(Cl)cc2)o1 |  | < 50% | < 10% | > 10 µM | < 30% |  |  |
| CCc1c(C(=O)NCCc2ccc(N3CCCCC3)cc2)[nH]c2ccc(Cl)cc12 | 0.794 µM | < 50% | < 10% | > 10 µM |  | 1 µM | 0.158 µM |

Continued, in another order:

| IC50 (Cannabinoid receptor 1 [1]) | inhibition (Cannabinoid receptor 2 [2]) | Activity (Cannabinoid receptor 2 [4]) | IC50 (Cannabinoid receptor 2 [5]) | Activity (Cannabinoid receptor 1 [6]) | Structure (SMILES) | IC50 (Cannabinoid receptor 1 [3]) | IC50 (Cannabinoid receptor 1 [7]) |
| --- | --- | --- | --- | --- | --- | --- | --- |
| 1.58 µM | < 50% | < 10% | > 10 µM | < 30% | CC(=O)NCCNC(=O)Nc1ccc(Cl)cc1 |  |  |
| 3.16 µM | < 50% | < 10% | > 10 µM | < 30% | CCN(CC)c1ccc(CCNC(=O)Nc2ccc(Cl)cc2)cc1 |  |  |
|  | < 50% | < 10% | > 10 µM | < 30% | O=C(NCCN1CCCC1)Nc1ccc(Cl)cc1 |  |  |
|  | < 50% | < 10% | > 10 µM | < 30% | O=C(NCC(F)(F)c1ccccc1)Nc1ccc(Cl)cc1 |  |  |
|  | < 50% | < 10% | > 10 µM | < 30% | CN1CCN(CCNC(=O)Nc2ccc(Cl)cc2)CC1 |  |  |
| 5.01 µM | < 50% | < 10% | > 10 µM | < 30% | O=C(NCC1(c2ccccc2)CC1)Nc1ccc(Cl)cc1 |  |  |
|  | < 50% | < 10% | > 10 µM | < 30% | O=C(NCCc1ccncc1)Nc1ccc(Cl)cc1 |  |  |
|  | < 50% | < 10% | > 10 µM | < 30% | O=C(NCCN1CCOCC1)Nc1ccc(Cl)cc1 |  |  |
|  | < 50% | < 10% | > 10 µM | < 30% | O=C(Nc1ccc(Cl)cc1)NC1(Cc2ccccc2)CC1 |  |  |
| 0.794 µM | < 50% | < 10% | > 10 µM | < 30% | O=C(NCCc1ccc(N2CCCC2)cc1)Nc1ccc(Cl)cc1 | 39.8 µM |  |
| 3.98 µM | < 50% | < 10% | > 10 µM | < 30% | O=C(NCCc1ccccn1)Nc1ccc(Cl)cc1 |  |  |
